Assay results as given in ChEMBL document CHEMBL1133698, “Novel ligands lacking a positive charge for the delta- and mu-opioid receptors” (J Med Chem, 2000).
Where a SMILES comes first, the peptide text is derived from it. Bridges are numbered along the chain shown (N, C = ends). [ ]: non-standard residue; d: D form. 2Nal = N[C@@H](Cc1ccc2ccccc2c1)C(=O)O; Dmt = Cc1cc(O)cc(C)c1C[C@H](N)C(=O)O; dOrn = NCCC[C@@H](N)C(=O)O

How the values were obtained:
Cavia porcellus [1] = species on record: Cavia porcellus; experiment: (§1) Antagonist activity was determined against the selective delta -agonist TAPP in the GPI (guinea pig ileum) assay; type: functional
In short: (§2)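 Guinea pig ileum, electrically evoked contractions. µ-Agonist TAPP IC50 measured with and without antagonist at a fixed 500 nM. Ke = a/(DR − 1) from the IC50 ratio. Mean of three to six determinations ± SEM.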

Mus musculus [2] = species on record: Mus musculus; experiment: Antagonist activity was determined against the selective delta -agonist DPDPE in the MVD (mouse vas deferens) assay; type: functional
In short: (§3)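 Mouse vas deferens, electrically evoked contractions. DPDPE IC50 measured with and without a fixed antagonist concentration (50 to 4000 nM). Ke = a/(DR − 1), where DR is the ratio of agonist IC50 values. Mean of three to six determinations ± SEM.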

[3] = target: Delta-type opioid receptor (Rattus norvegicus, UniProt P33533); experiment: Binding affinity was determined by displacement of [3H]- DSLET at Opioid receptor delta 1 in rat brain membrane homogenates; type: cell membranes
In short: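 Rat brain membranes, [3H]DSLET at 0.78 nM, 2 h at 25 °C, with a peptidase inhibitor cocktail in buffer. Poorly soluble peptides dissolved in DMSO, diluted in buffer, filtered, and concentration set by optical density. IC50 from log dose-displacement curves. Ki by Cheng-Prusoff with Kd 2.6 nM. Mean of three to six determinations ± SEM.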

Mu-type opioid receptor = Mu-type opioid receptor (Rattus norvegicus, UniProt P33535); experiment: Binding affinity was determined by displacement of [3H]- DAMGO at Opioid receptor mu 1 in rat brain membrane homogenates; type: cell membranes
In short: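 Rat brain membranes, [3H]DAMGO at 0.72 nM, 2 h at 25 °C. Enzyme inhibitor cocktail in buffer (bestatin 100 µM, captopril 1.0 µM, thiorphan 1.0 µM, Leu-Leu 100 µM). IC50 from log dose-displacement curves. Ki by Cheng-Prusoff using Kd 1.3 nM. Mean of three to six determinations ± SEM.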

Cavia porcellus [4] = species on record: Cavia porcellus; experiment: as §1; type: functional, organism-based; in short: as §2
Mus musculus [5] = species on record: Mus musculus; experiment: Antagonist activity was determined against the selective delta -agonist DPDPE by inhibition of electrically evoked contractions of the mouse vas deferens; type: functional; in short: as §3

Sequence of Delta-type opioid receptor (P33533 whole entry, looked up): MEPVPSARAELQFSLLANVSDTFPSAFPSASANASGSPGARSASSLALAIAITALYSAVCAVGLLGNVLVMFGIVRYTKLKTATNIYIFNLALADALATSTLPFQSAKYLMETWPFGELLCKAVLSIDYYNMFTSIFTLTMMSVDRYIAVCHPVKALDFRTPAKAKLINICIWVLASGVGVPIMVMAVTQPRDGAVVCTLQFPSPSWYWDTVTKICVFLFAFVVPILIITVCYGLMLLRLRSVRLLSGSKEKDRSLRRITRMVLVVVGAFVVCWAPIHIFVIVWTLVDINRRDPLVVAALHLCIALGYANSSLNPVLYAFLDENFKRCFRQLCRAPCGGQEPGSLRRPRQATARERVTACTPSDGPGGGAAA
Sequence of Mu-type opioid receptor (P33535 whole entry, looked up): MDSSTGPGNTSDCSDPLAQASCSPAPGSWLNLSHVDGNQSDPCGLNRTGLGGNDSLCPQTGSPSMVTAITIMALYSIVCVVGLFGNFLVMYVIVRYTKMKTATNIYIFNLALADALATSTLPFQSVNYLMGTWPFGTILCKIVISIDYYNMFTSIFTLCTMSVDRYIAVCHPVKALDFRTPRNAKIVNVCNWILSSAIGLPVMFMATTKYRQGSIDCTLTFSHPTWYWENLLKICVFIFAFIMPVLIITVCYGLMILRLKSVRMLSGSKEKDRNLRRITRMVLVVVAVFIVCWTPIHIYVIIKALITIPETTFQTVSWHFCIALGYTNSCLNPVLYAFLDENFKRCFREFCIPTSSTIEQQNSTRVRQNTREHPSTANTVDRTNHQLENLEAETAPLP

Q: Cc1cc(O)cc(C)c1CCC(=O)N[C@@H]1CCCNC(=O)CNC(=O)[C@H]2CCCN2C(=O)[C@H](Cc2ccc3ccccc3c2)NC1=O was tested. Which Ke (Cavia porcellus [1]) did it give?
A: 237 nM

Q: And the Ke (Mus musculus [2])?
A: 121 nM

Q: What about the Ki [3] of the same compound?
A: 0.109 µM

Q: What about the Ki (Mu-type opioid receptor) of the same compound?
A: 0.45 µM

Q: Cc1cc(O)cc(C)c1C[C@H](NC=O)C(=O)N[C@@H]1CCCNC(=O)CNC(=O)[C@H]2CCCN2C(=O)[C@H](Cc2ccc3ccccc3c2)NC1=O was tested. Which Ke (Cavia porcellus [1]) did it give?
A: 216 nM

Q: What about the Ke (Mus musculus [2]) of the same compound?
A: 16.3 nM

Q: What about the Ki [3] of the same compound?
A: 0.0328 µM

Q: What about the Ki (Mu-type opioid receptor) of the same compound?
A: 0.218 µM

Q: Which results are given for C[C@@H](O)[C@@H]1NC(=O)[C@H](CC2CCCCC2)NC(=O)[C@@H](Cc2c[nH]c3ccccc23)NC(=O)[C@H](Cc2ccccc2)NC(=O)[C@@H]2CCCN2C(=O)[C@H](Cc2ccccc2)NC1=O?
A: Ke (Mus musculus [2]): 202 nM; Ki [3]: 0.486 µM; Ki (Mu-type opioid receptor): > 10 µM

Q: For C[C@@H](O)[C@@H]1NC(=O)[C@H](Cc2ccc(O)cc2)NC(=O)[C@@H](Cc2c[nH]c3ccccc23)NC(=O)[C@H](Cc2cccc3ccccc23)NC(=O)[C@@H]2CCCN2C(=O)[C@H](Cc2ccccc2)NC1=O, which Ke (Mus musculus [2]) is on record?
A: 128 nM

Q: And the Ki [3]?
A: 0.152 µM

Q: What about the Ki (Mu-type opioid receptor) of the same compound?
A: > 10 µM

Q: Which results are given for C[C@@H](O)[C@@H]1NC(=O)[C@H](Cc2ccc(O)cc2)NC(=O)[C@@H](Cc2c[nH]c3ccccc23)NC(=O)[C@H](Cc2ccc3ccccc3c2)NC(=O)[C@@H]2CCCN2C(=O)[C@H](Cc2ccccc2)NC1=O?
A: Ke (Mus musculus [2]): 2460 nM; Ki [3]: 1.07 µM; Ki (Mu-type opioid receptor): > 10 µM

Q: What does the source list for Cc1cc(O)cc(C)c1C[C@H](N)C(=O)N[C@@H]1CCCNC(=O)CNC(=O)[C@H]2CCCN2C(=O)[C@H](Cc2ccc3ccccc3c2)NC1=O (H-[Dmt][dOrn][2Nal][dP]G; lactam 2-C)?
A: Ke (Mus musculus [2]): 2.13 nM; IC50 (Cavia porcellus [4]): 0.00788 µM; Ki [3]: 0.000467 µM; Ki (Mu-type opioid receptor): 0.000476 µM

Q: Which results are given for C[C@@H](O)[C@@H]1NC(=O)[C@H](Cc2ccc(O)cc2)NC(=O)[C@@H](Cc2c[nH]c3ccccc23)NC(=O)[C@H](Cc2ccccc2)NC(=O)[C@@H]2CCCN2C(=O)[C@H](Cc2ccccc2)NC1=O (cyclo(FPF[dW]YT))?
A: Ke (Mus musculus [5]): 238 nM; Ki [3]: 0.759 µM; Ki (Mu-type opioid receptor): > 10 µM
